Assay [1] addresses T1, Bcl-2-related protein A1 (Homo sapiens, UniProt Q16548).
T1 sequence (Q16548 whole entry): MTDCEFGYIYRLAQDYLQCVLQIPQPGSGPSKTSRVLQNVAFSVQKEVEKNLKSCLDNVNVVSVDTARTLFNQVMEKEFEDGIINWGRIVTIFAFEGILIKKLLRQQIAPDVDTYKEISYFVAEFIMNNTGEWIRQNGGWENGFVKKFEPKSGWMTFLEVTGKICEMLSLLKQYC
Nature of the assay: Inhibition of N-terminal FITC BH3 peptide binding to GST-tagged Bfl1 by time resolved-FRET assay. Summed up: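 10-point 2-fold dilution series in 10% final DMSO, in duplicate wells. FITC-Bid (5.6 nM) plus Tb-antibody (2.5 nM) was then added and incubated 4 h at room temperature. TR-FRET read at ex 340 nm, signal taken as the 520/490 nm emission ratio.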

For assay [2], the target named is T1, Bcl-2-related protein A1. Nature of the assay: Inhibition of N-terminal FITC BH3 peptide binding to GST-tagged Bfl1 by fluorescence polarization assay. Summed up: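 Then FITC-Bid BH3 peptide (5.6 nM working solution) was added and incubated 4 h at room temperature. Ten concentrations in 10% DMSO. Fluorescence polarization read at ex 485/em 530 nm. IC50 from sigmoidal dose-response non-linear regression.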

Some results are limits rather than exact numbers.

Turning to `CN1CCN(C2=C(Cl)C(=O)N(c3ccccc3Cl)C2=O)CC1`, the IC50 in assay [1] was determined as 1000 nM; in assay [2], 3300 nM. Consider `O=C1C(Cl)=C(N2CCN(C/C=C/c3ccccc3)CC2)C(=O)N1c1ccc(Cl)c(Cl)c1`, for which the values for the concentration for half-maximal inhibition (IC50) in assay [1] and in assay [2] were 690 nM and 250 nM, respectively.

`O=C1C(Cl)=C(N2CCN(c3cccc(C(F)(F)F)c3)CC2)C(=O)N1c1ccc(Cl)c(Cl)c1`: the IC50 in assay [1] and in assay [2] was over 10000 nM throughout.

For `CN(C)C1=C(Cl)C(=O)N(c2ccc(Cl)c(Cl)c2)C1=O`, the IC50 was found to be 400 nM in assay [1] and 300 nM in assay [2]. `COc1cccc(N2CCN(C3=C(Cl)C(=O)N(c4ccc(Cl)c(Cl)c4)C3=O)CC2)c1`: the concentration for half-maximal inhibition (IC50) in assay [1] came to 5000 nM; in assay [2] it was 1200 nM. Taken in the same sequence, the figures for `O=C1C(Cl)=C(NCc2ccccc2)C(=O)N1c1ccc(Cl)c(Cl)c1` were over 50000 nM and over 50000 nM. Taken in the same sequence, the figures for `CN1CCN(C2CC(=O)N(c3ccc(Cl)c(Cl)c3)C2=O)CC1` (configuration not stated) were over 10000 nM and over 10000 nM. In the case of `CN1CCN(C2=C(Cl)C(=O)N(c3cccc(Cl)c3)C2=O)CC1`, the IC50 was determined as 1200 nM in assay [1] and 2100 nM in assay [2]. In the case of `O=C1C(Cl)=C(N2CCN(Cc3ccccc3)CC2)C(=O)N1c1ccc(Cl)c(Cl)c1`, the IC50 in assay [1] was determined as 1300 nM; in assay [2] it was 2400 nM. For `Cc1cccc(N2C(=O)C(Cl)=C(N3CCN(C)CC3)C2=O)c1`, the IC50 in assay [1] is 10800 nM; in assay [2], 12600 nM.

Consider `C[C@H]1CN(C2=C(Cl)C(=O)N(c3ccc(Cl)c(Cl)c3)C2=O)CCN1`, for which the IC50 in assay [1] is 1100 nM; in assay [2], 2200 nM. On to `CCN1CCN(C2=C(Cl)C(=O)N(c3ccc(Cl)c(Cl)c3)C2=O)CC1`, for which the 50% inhibitory concentration (IC50) in assay [1] amounted to 1000 nM; in assay [2], 1700 nM.

In the case of `CN1CCN(C2=C(Cl)C(=O)N(c3cc(Cl)cc(Cl)c3)C2=O)CC1`, the IC50 in assay [1] was determined as 1900 nM; in assay [2] it was 2400 nM. Take `O=C1C(Cl)=C(N2CCCCC2)C(=O)N1c1ccc(Cl)c(Cl)c1`: the IC50 in assay [1] and in assay [2] was over 50000 nM in each case. The molecule `CN1CCN(C2=C(Cl)C(=O)N(c3cccc(Cl)c3Cl)C2=O)CC1` came in with a 50% inhibitory concentration (IC50) in assay [1] of 2600 nM. On the same count and under the same terms, the value for `CN1CCN(C2=C(Cl)C(=O)N(c3ccc(Cl)cc3Cl)C2=O)CC1` was 1400 nM. As to `O=C1C(Cl)=C(NCCO)C(=O)N1c1ccc(Cl)c(Cl)c1`, the IC50 in assay [1] and in assay [2] was over 50000 nM throughout. `COc1ccc(N2CCN(C3=C(Cl)C(=O)N(c4ccc(Cl)c(Cl)c4)C3=O)CC2)cc1`: the concentration for half-maximal inhibition (IC50) in assay [1] is 8300 nM; in assay [2], over 10000 nM. As for `O=C1C(Cl)=C(N2CCCC2)C(=O)N1c1ccc(Cl)c(Cl)c1`, the IC50 in assay [1] and in assay [2] was over 50000 nM throughout. `CN1CCN(C2=CC(=O)N(c3ccc(Cl)cc3)C2=O)CC1`: the IC50 in assay [1] and in assay [2] was over 10000 nM throughout. Turning to `CN1CCN(C2=C(Cl)C(=O)N(c3ccc(Cl)c(Cl)c3)C2=O)CC1`, the IC50 amounted to 800 nM in assay [1] and 600 nM in assay [2]. For the molecule `CN1CCN(C2=C(Cl)C(=O)N(c3cccc([N+](=O)[O-])c3)C2=O)CC1`, the figures for the concentration for half-maximal inhibition (IC50) in assay [1] and in assay [2] were 3900 nM and 6800 nM, respectively. Turning to `O=C1C(Cl)=C(N2CCN(Cc3ccc4c(c3)OCO4)CC2)C(=O)N1c1ccc(Cl)c(Cl)c1`, the IC50 in assay [1] came out at 2100 nM.

In the case of `O=C1C(Cl)=C(N2CCOCC2)C(=O)N1c1ccc(Cl)c(Cl)c1`, the concentration for half-maximal inhibition (IC50) in assay [1] came to 450 nM; in assay [2], 800 nM. As for `CN1CCN(C2=C(Cl)C(=O)N(c3ccncc3Cl)C2=O)CC1`, the IC50 in assay [1] was determined as 35600 nM; in assay [2], 29000 nM. Turning to `COc1ccccc1N1CCN(C2=C(Cl)C(=O)N(c3ccc(Cl)c(Cl)c3)C2=O)CC1`, the half-maximal inhibitory concentration (IC50) in assay [1] was found to be 6200 nM; in assay [2] it was 9600 nM. As to `CC1C(=O)NCCN1C1=C(Cl)C(=O)N(c2ccc(Cl)c(Cl)c2)C1=O` (configuration not stated), the IC50 in assay [1] stood at 2000 nM. For `O=C1C(Cl)=C(N2CCN(CCOCCO)CC2)C(=O)N1c1ccc(Cl)c(Cl)c1`, the IC50 in assay [1] stood at 400 nM; in assay [2], 300 nM. Taken in the same sequence, the figures for `CCCCN1CCN(C2=C(Cl)C(=O)N(c3ccc(Cl)c(Cl)c3)C2=O)CC1` were 3300 nM and 10500 nM. As to `Cc1cccc(N2CCN(C3=C(Cl)C(=O)N(c4ccc(Cl)c(Cl)c4)C3=O)CC2)c1`, the IC50 in assay [1] was 8300 nM; in assay [2], over 10000 nM.

As to `O=C1C(Cl)=C(N2CCN(CCO)CC2)C(=O)N1c1ccc(Cl)c(Cl)c1`, the half-maximal inhibitory concentration (IC50) was 620 nM in assay [1] and 240 nM in assay [2].

On to `O=C1C(Cl)=C(N2CCN(c3ccccc3)CC2)C(=O)N1c1ccc(Cl)c(Cl)c1`, for which the IC50 in assay [1] came out at 4100 nM; in assay [2] it was 4900 nM. As to `C[C@@H]1CN(C2=C(Cl)C(=O)N(c3ccc(Cl)c(Cl)c3)C2=O)CCN1`, the 50% inhibitory concentration (IC50) in assay [1] was determined as 800 nM; in assay [2] it was 600 nM.
